Calls of active or inactive are those of the source. The rule behind the calls is not given here.
Legend:
[1] = target: T1, Protein deacetylase HDAC6 (Homo sapiens, UniProt Q9UBN7); test: Inhibition of N-terminal GST tagged human recombinant HDAC6 (1 to 1215 residues) expressed in Sf9 insect cells using Z-Lys(Ac)-AMC as fluorogenic substrate preincubated for 60 mins followed by substrate addition and measured after 90 mins by microplate reader analysis
T1 sequence (Q9UBN7 whole entry): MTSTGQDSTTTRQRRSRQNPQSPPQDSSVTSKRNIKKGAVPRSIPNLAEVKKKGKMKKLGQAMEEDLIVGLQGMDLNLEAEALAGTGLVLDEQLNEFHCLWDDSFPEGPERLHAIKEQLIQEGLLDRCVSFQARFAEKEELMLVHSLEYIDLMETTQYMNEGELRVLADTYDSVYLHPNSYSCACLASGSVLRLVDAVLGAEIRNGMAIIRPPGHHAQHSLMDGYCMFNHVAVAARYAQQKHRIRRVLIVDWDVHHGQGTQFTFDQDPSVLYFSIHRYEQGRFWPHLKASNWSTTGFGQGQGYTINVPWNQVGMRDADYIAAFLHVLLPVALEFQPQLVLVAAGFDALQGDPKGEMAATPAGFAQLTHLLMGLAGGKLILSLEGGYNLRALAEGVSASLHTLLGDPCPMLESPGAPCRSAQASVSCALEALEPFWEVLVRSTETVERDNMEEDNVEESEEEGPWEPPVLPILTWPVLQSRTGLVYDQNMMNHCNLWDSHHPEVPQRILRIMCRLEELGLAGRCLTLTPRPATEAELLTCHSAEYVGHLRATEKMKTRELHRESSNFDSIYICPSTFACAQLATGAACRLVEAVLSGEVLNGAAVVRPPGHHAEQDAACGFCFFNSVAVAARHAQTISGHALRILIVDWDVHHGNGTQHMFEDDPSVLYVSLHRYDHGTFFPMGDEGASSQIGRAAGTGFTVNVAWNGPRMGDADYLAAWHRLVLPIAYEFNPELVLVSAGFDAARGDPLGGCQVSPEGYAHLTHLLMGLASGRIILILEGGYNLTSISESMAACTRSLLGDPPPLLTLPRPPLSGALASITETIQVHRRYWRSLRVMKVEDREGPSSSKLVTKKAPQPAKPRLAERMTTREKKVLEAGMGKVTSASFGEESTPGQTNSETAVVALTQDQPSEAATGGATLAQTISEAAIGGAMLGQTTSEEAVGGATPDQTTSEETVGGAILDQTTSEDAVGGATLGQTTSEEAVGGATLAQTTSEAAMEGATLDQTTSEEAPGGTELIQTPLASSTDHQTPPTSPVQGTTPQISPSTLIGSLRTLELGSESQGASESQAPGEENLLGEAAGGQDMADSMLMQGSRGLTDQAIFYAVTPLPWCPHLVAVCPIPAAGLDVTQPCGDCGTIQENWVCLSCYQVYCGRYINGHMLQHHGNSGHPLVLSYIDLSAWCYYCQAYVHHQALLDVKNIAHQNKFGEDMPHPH

[2] = tested on: T2, Histone deacetylase 6 (Danio rerio), F8W4B7 [H573A]; test: Irreversible inhibition of Danio rerio HDAC6 H573A mutant catalytic domain 2 assessed as enzyme catalysed ring opening by measuring reduction in 2-(Benzylamino)pyrimidine-5-carbohydrazide formation at 100 uM incubated overnight by LC-MS analysis
T2 sequence (whole entry): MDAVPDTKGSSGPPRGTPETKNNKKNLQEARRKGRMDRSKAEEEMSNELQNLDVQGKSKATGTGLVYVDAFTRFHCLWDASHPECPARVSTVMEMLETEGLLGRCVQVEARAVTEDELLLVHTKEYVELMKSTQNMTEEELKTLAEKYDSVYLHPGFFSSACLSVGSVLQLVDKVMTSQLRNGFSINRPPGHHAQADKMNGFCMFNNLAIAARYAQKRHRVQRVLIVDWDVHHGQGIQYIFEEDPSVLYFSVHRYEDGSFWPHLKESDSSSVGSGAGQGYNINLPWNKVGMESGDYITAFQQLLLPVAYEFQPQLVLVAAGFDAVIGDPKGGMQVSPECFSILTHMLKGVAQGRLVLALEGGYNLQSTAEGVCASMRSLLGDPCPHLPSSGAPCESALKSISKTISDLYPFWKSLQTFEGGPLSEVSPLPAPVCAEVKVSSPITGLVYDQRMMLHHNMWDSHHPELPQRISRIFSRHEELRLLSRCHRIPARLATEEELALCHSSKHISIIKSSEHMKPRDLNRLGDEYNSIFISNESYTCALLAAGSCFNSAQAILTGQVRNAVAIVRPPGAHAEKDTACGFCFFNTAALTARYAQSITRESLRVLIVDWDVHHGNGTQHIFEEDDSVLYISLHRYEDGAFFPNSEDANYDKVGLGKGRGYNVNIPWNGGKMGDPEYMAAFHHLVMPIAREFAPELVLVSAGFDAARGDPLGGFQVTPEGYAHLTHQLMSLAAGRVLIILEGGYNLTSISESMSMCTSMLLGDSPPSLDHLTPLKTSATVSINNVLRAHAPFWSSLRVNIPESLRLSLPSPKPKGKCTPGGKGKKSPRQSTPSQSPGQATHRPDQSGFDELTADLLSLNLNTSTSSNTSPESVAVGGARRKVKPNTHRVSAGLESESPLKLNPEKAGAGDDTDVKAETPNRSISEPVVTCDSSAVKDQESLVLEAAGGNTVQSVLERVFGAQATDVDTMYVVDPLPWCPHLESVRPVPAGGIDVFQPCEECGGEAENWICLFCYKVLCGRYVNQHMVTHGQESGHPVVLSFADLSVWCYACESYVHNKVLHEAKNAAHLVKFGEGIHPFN
Outline: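 Zebrafish HDAC6 CD2 mutants were made by site-directed mutagenesis and expressed in BL21(DE3). Enzyme at 50 μM was incubated overnight with 100 μM inhibitor in 50 mM HEPES pH 7.5, 100 mM KCl, 1 mM TCEP, 5% glycerol; an enzyme-free control was included. Protein was methanol-precipitated and filtered, and products were analysed by C18 UPLC-MS with a 2-min gradient.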

[3] = target: Histone deacetylase 3/Nuclear receptor corepressor 2 (HDAC3/NCoR2) (Homo sapiens) (UniProt O15379+Q9Y618); test: Inhibition of C-terminal His-tagged human HDAC3 (1 to 428 residues)/N-terminal GST tagged human NcoR2 (395 to 489 residues) expressed in Sf9 insect cells using Z-Lys(Ac)-AMC as fluorogenic substrate at 10 uM preincubated for 60 mins followed by substrate addition and measured after 90 mins by microplate reader analysis relative to control; conditions: time 150.0 min
Outline: (§1)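 Human recombinant enzyme was preincubated with 3-fold inhibitor dilutions for 60 min at 25 °C in Tris-HCl pH 8.0 buffer with BSA. ZMAL (75 μM solution) was then added, and the mix was incubated 90 min at 37 °C (max 1% DMSO). Trypsin was added for 30 min at 37 °C, and fluorescence was read at ex 355/em 460. Tested at least twice in duplicate.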

[4] = target: Histone deacetylase 2 (Homo sapiens) (UniProt Q92769); test: Inhibition of C-terminal 6His-tagged human recombinant HDAC2 (1 to 488 residues) expressed in Sf9 insect cells using Z-Lys(Ac)-AMC as fluorogenic substrate at 10 uM preincubated for 60 mins followed by substrate addition and measured after 90 mins by microplate reader analysis relative to control; conditions: time 150.0 min; outline: as §1
Histone deacetylase 2 (Homo sapiens), sequence (Q92769 whole entry, the tested form may be a part): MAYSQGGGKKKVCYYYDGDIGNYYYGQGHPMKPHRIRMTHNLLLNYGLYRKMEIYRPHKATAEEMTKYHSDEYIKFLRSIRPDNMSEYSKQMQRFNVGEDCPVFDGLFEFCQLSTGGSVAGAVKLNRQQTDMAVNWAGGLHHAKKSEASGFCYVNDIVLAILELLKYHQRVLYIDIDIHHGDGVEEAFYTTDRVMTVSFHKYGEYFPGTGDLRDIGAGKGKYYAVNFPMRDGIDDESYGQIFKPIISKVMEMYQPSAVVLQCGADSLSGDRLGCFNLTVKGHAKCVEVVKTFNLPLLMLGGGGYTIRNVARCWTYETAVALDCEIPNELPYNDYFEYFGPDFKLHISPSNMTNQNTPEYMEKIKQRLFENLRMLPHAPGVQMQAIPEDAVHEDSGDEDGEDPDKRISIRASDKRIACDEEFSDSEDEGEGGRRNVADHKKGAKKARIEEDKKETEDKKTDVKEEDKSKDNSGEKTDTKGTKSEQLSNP

With FC(F)c1nnc(-c2cnc(NCc3ccccc3)nc2)o1 the IC50 [1] was 193 nM, the inhibition [2] was “Active” and the inhibition [3] was < 15%. The inhibition [4] was < 15%.
FC(F)(F)c1nnc(-c2cnc(NCc3ccccc3)nc2)o1 was tested, and the IC50 [1] was 531 nM, the inhibition [2] was “Active” and the inhibition [3] was < 15%. For the same compound, the inhibition [4] was < 15%.
